From ChEMBL document CHEMBL3526151, “Reversible disulfide formation of the glutamate carboxypeptidase II inhibitor E2072 results in prolonged systemic exposures in vivo” (Drug Metab Dispos, 2012)

Assays:
[1] = AUC(0 to last) in Sprague-Dawley rat at 10 mg/kg, po administered via gavage measured under fed conditions by LC-MS/MS analysis; type: ADME, organism-based; set-up: time 0 - last, dose 10 mg/kg, route oral; conditions: plasma
Summary of the method: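 Nonfasted male Sprague-Dawley rats given a single 10 mg/kg oral dose in 50 mM HEPES buffered saline, pH 7.4. Plasma collected 0.25–24 h into heparin/NEM tubes and assayed by LC-MS/MS. Noncompartmental parameters derived, including Cl/F and Vd/F. Mean ± S.D., n = 6–9.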

[2] = Volume of distribution in Sprague-Dawley rat at 0.1 mg/kg, iv administered as bolus injection measured under fasted conditions by LC-MS/MS analysis; type: ADME, organism-based; set-up: dose 0.1 mg/kg, route intravenous; conditions: in vivo
Summary of the method: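 Jugular-cannulated male Sprague-Dawley rats, 280–330 g, fasted overnight to 4 h post-dose. Single dose in 50 mM HEPES-buffered saline pH 7.4, by oral gavage or as tail-vein i.v. bolus. Blood into heparin/NEM tubes at 0–24 h. Plasma measured by LC-MS/MS; noncompartmental analysis; Tmax observed; Vd = dose/(AUCinf·λz).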

[3] = Cmax in Sprague-Dawley rat sciatic nerve at 10 mg/kg, po administered as single dose measured per gm of tissue by LC-MS/MS analysis; type: ADME, organism-based; set-up: dose 10 mg/kg, route oral
Summary of the method: (§1)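 Male Sprague-Dawley rats were dosed orally with 10 mg/kg/day, either once or daily for 5 days; n = 4 per group. Blood was taken by cardiac puncture and liver, kidney, brain and sciatic nerve were collected at 0–8 h post-dose. Tissues were homogenized in PBS containing NEM at equal volume per gram. NEM-derivatized analyte was extracted with methanol and quantified by LC-MS/MS (1–5000 ng/ml). Cmax is the observed value.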

[4] = Apparent volume of distribution in Sprague-Dawley rat at 0.1 mg/kg, po administered via gavage measured under fasted conditions by LC-MS/MS analysis; type: ADME, organism-based; set-up: dose 0.1 mg/kg, route oral; conditions: in vivo
Summary of the method: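 Fasted male Sprague-Dawley rats (280–330 g) received 0.1, 1, 10 or 30 mg/kg by oral gavage in 50 mM HEPES buffered saline, pH 7.4. Blood drawn at 0.25–24 h into heparin/NEM tubes; plasma analyzed by LC-MS/MS. Cmax taken as observed. AUC by linear trapezoidal rule with extrapolation by λz. Cl/F and Vd/F reported. Mean ± S.D., n = 4–9.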

[5] = Cmax in Sprague-Dawley rat sciatic nerve at 10 mg/kg/day, po administered measured per gm of tissue for 5 days by LC-MS/MS analysis; type: ADME, organism-based; set-up: dose 10 mg/kg/day, route oral; summary of the method: as §1
[6] = Phase 2 metabolic stability in dog liver microsomes assessed as compound remaining at 10 uM measured for 1 hr by LC-MS/MS analysis; type: ADME, Canis lupus familiaris; conditions: read-out: Stability
Summary of the method: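 For glucuronidation, compound was preincubated at 37°C in 50 mM Tris-HCl, pH 7.5, with 0.5 mg/ml liver microsomes, 8 mM MgCl2 and 25 µg/ml alamethicin. Reactions were started in duplicate with 2 mM UDPGA (final). Samples were taken up to 1 h, quenched with acetonitrile containing internal standard, and compound disappearance was measured by LC-MS/MS.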

Rattus norvegicus [7] = assay: Toxicity in Sprague-Dawley rat chronic constriction injury model assessed as paw withdrawal latencies on non-ligated side at 10 mg/kg/day, po; type: organism-based; set-up: route oral; conditions: in vivo
[8] = Phase 1 metabolic stability in dog liver microsomes assessed as compound remaining at 10 uM measured for 1 hr by LC-MS/MS analysis in absence of cofactors; type: ADME, Canis lupus familiaris; conditions: read-out: Stability
Summary of the method: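 Cofactor-free controls were run for each microsomal incubation: 0.5 mg/ml liver microsomes with 10 µM compound, omitting cofactors, so that cofactor-independent degradation could be measured. Samples were taken up to 1 h, quenched with acetonitrile containing internal standard, and the percent remaining was determined by LC-MS/MS.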

[9] = Elimination half life in cynomolgus monkey at 5 mg/kg, po by LC-MS/MS analysis; type: ADME, organism-based, Macaca fascicularis; set-up: dose 5 mg/kg, route oral; conditions: in vivo, read-out: beta t1/2 (converted)
Summary of the method: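 Cynomolgus monkeys (n = 3) received a nominal 5 mg/kg dose in 50 mM HEPES, TCEP-treated to prevent disulfide formation. Dosing was either an IV bolus via cephalic or saphenous vein or oral. Arterial cannula blood was collected into NEM-containing heparinized tubes for up to 9 days and analyzed by LC-MS/MS. Noncompartmental analysis gave t1/2 = 0.693/λz and F% = dose-normalized mean AUCinf p.o./i.v. ×100.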

[10] = Volume of distribution in cynomolgus monkey at 5 mg/kg, iv administered as bolus injection by LC-MS/MS analysis; type: ADME, organism-based, Macaca fascicularis; set-up: dose 5 mg/kg, route intravenous; conditions: in vivo
Summary of the method: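 Monkey i.v. bolus at 5 mg/kg nominal (n=3), TCEP-treated HEPES solution, via cephalic or saphenous vein. Arterial blood into NEM tubes over 9 days. Plasma measured by LC-MS/MS; Vd = dose/(AUCinf·λz).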

Cynomolgus monkey = assay: Apparent oral clearance in cynomolgus monkey at 5 mg/kg, po by LC-MS/MS analysis; type: ADME, organism-based, Macaca fascicularis; set-up: dose 5 mg/kg, route oral; conditions: in vivo
Summary of the method: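 Cynomolgus monkeys (n = 3) dosed orally at a nominal 5 mg/kg in TCEP-treated 50 mM HEPES solution. Blood taken via iliac or femoral arterial cannula up to 9 days into heparin/NEM tubes. Plasma analyzed by LC-MS/MS. Cl/F and Vd/F derived noncompartmentally.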

[11] = Cmax in Sprague-Dawley rat kidney at 10 mg/kg, po administered as single dose measured per gm of tissue by LC-MS/MS analysis; type: ADME, organism-based; set-up: dose 10 mg/kg, route oral; summary of the method: as §1
Rattus norvegicus [12] = assay: Analgesic activity in Sprague-Dawley rat chronic constriction injury model assessed as change in paw withdrawal latency at 10 mg/kg/day, po (reference value: -3.11 +/-0.34 s); type: functional
[13] = Phase 1 metabolic stability in dog liver microsomes assessed as compound remaining at 10 uM measured for 1 hr by LC-MS/MS analysis; type: ADME, Canis lupus familiaris; conditions: read-out: Stability
Summary of the method: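 Liver microsomes (0.5 mg/ml) were incubated with 10 µM compound (final) in 100 mM potassium phosphate, pH 7.4. An NADPH-regenerating system was present: 1.3 mM NADPH, 3.3 mM glucose 6-phosphate, 3.3 mM MgCl2, 0.4 U/ml G6PDH and 50 µM sodium citrate. Runs were in duplicate, with samples taken up to 1 h and quenched with acetonitrile containing internal standard. Loss of compound was followed by LC-MS/MS.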

[14] = AUC(0 to last) in Sprague-Dawley rat at 30 mg/kg, iv administered as bolus injection measured under fasted conditions by LC-MS/MS analysis; type: ADME, organism-based; set-up: time 0 - last, dose 30 mg/kg, route intravenous; conditions: plasma
Summary of the method: (§2)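 Male Sprague-Dawley rats (280–330 g), jugular vein cannulated, fasted overnight until 4 h post-dose. Single tail-vein bolus of 0.1, 1, 10 or 30 mg/kg in 50 mM HEPES buffered saline, pH 7.4. Blood drawn 0–24 h into heparin tubes containing NEM. Plasma quantified by LC-MS/MS after NEM derivatization. Noncompartmental analysis: AUClast by linear trapezoidal rule, Cl = dose/AUC0-∞. Mean ± S.D., n = 4–9.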

Rattus norvegicus [15] = assay: Clearance in Sprague-Dawley rat at 10 mg/kg, iv administered as bolus injection measured under fasted conditions by LC-MS/MS analysis; type: ADME, organism-based; set-up: dose 10 mg/kg, route intravenous; conditions: in vivo; summary of the method: as §2

## O=C(O)c1cccc(-c2cccc(CCS)c2C(=O)O)c1
[1]
  AUC(0-t): 32.2 µg·h/mL
[2]
  Vd: 0.2 L/kg
[3]
  Cmax: 203 ng/g
[4]
  Vd/F: 2.98 L/kg
[5]
  Cmax: 165 ng/g
[6]
  remaining at 1 h, 10 µM: > 90%
Rattus norvegicus [7]
  Activity: Non-toxic
[8]
  remaining at 1 h, 10 µM: > 90%
[9]
  half-life: 9.57 h
[10]
  Vd: 0.72 L/kg
Cynomolgus monkey
  CL/F: 0.057 L/h/kg
[11]
  Cmax: 405 ng/g
Rattus norvegicus [12]
  Time: -0.55 s
[13]
  remaining at 1 h, 10 µM: > 90%
[14]
  AUC(0-t): 202 µg·h/mL
Rattus norvegicus [15]
  CL: 0.27 L/h/kg
